The structures appear in SMILES notation. The source made the active and inactive calls. No cut-off for these calls is given here.

The subject of series [1] is K562. In words: Induction of apoptosis in human K562 cells assessed as increase in hypophosphorylated Rb level at 60 uM after 1.5 hrs by flow cytometric assay. Format: functional, cell-based. In outline:
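K562 cells treated with or without 60 µM compound. 1.5 × 10⁶ cells washed in PBS, fixed and permeabilized 20 min in Cytofix/Cytoperm, then washed in Perm/Wash buffer. Stained 30 min at 4 °C with FITC anti-total pRb or PE anti-hypophosphorylated pRb mAbs, washed, and analysed by flow cytometry.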
In general terms: In flow cytometry, cells or beads pass a laser one at a time.

The subject of series [2] is K562. Kind of series: Induction of cell cycle arrest in human K562 cells assessed as decrease in accumulation at S phase at 40 uM after 24 hrs by flow cytometric analysis. Format: functional, cell-based. In outline:
(§1)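 K562 myeloblastic leukemia cells cultured 24 h with compound at 20, 40 or 60 µM, or untreated. Cells washed in ice-cold PBS and resuspended at 10⁶/mL in hypotonic propidium iodide (50 µg/mL) with 0.03% Nonidet P-40 in 0.1% sodium citrate. After 30 min, DNA content read by flow cytometry; sub-G0/G1, G0/G1, S and G2/M fractions scored.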

The nature of series [3]: Cytotoxicity in HFF cells after 72 hrs by trypan blue exclusion assay. The conditions noted are these: human. Format: cell-based. In outline:
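Human normal fibroblasts, 2 × 10⁵ per well, seeded in RPMI 1640 with 10% fetal calf serum plus penicillin and streptomycin at 37 °C under CO₂. Compound added after 24 h. Living cells counted at 72 h by trypan blue exclusion, expressed as percent of control proliferation; GI50 derived.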

For series [4], the system named is K562. Kind of series: Induction of cell cycle arrest in human K562 cells assessed as increase in accumulation at G0/G1 phase at 60 uM after 24 hrs by flow cytometric analysis. The format is functional, cell-based. In outline: as §1

As usually defined, the GI50 is the concentration giving 50% growth inhibition. As to `Nc1nn(C(=O)Nc2ccc(Cc3ccccc3)cc2)c2ccc(Cl)cc12`, the outcome in the series on K562 [1], with K562 [2] and in the series with K562 [4] was Active. In series [3], this molecule registered a concentration for 50% growth inhibition (GI50) at 72 h of 36 µM.

These data come from ChEMBL document CHEMBL1649392, “Synthesis of substituted 3-amino-N-phenyl-1H-indazole-1-carboxamides endowed with antiproliferative activity” (Eur J Med Chem, 2011).
